{"source": "ChEMBL document CHEMBL1157903", "about": "“Synthesis and structure-activity relationships of 2-aryl-4-oxazolylmethoxy benzylglycines and 2-aryl-4-thiazolylmethoxy benzylglycines as novel, potent PPARalpha selective activators- PPARalpha and PPARgamma selectivity modulation” (Bioorg Med Chem Lett, 2010)"}
{"target": "T1, Peroxisome proliferator-activated receptor alpha (Homo sapiens, UniProt Q07869)", "T1 sequence (Q07869 whole entry)": "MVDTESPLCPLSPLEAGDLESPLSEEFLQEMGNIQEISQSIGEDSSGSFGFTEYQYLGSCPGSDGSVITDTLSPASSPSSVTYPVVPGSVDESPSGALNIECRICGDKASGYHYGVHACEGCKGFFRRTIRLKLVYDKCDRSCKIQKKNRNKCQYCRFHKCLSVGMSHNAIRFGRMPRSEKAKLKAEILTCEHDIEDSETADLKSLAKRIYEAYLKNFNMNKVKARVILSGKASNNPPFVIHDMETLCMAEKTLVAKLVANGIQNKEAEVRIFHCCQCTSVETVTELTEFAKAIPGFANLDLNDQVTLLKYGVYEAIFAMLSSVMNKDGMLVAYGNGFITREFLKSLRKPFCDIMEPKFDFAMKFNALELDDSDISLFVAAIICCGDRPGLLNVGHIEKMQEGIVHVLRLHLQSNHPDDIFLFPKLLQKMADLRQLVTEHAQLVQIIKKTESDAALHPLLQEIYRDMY", "assay": "Agonist activity against human Gal4-fussed PPARalpha in HEK293 cells by luciferase reporter gene assay", "format": "functional, cell-based", "method_in_brief": "(§1)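 Transactivation assay in HEK293 cells with a luciferase reporter. After cell lysis, luciferin is added and luminescence is read. EC50 is the ligand concentration giving half-maximal fold induction. Maximal efficacy is expressed as % of standards, with fenofibrate at 100 µM = 100% for PPARα and rosiglitazone at 1 µM = 100% for PPARγ. Data are normalized to known agonists at 1 µM.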", "units": {"EC50": "nM"}}
{"smiles": "COC(=O)N(CC(=O)O)Cc1cccc(OCc2coc(-c3ccc(C)cc3)n2)c1", "EC50": 29.9}
{"smiles": "Cc1cccc(OC(=O)N(CC(=O)O)[C@@H](C)c2cccc(OCc3coc(-c4ccc(Cl)cc4)n3)c2)c1", "EC50": 22}
{"smiles": "COc1cc(OC(=O)N(CC(=O)O)[C@@H](C)c2cccc(OCc3coc(-c4ccc(Cl)cc4)n3)c2)ccc1F", "EC50": 51}
{"smiles": "COC(=O)N(CC(=O)O)Cc1cccc(OCc2csc(-c3ccc(C)cc3)n2)c1", "EC50": 41.8}
{"smiles": "COC(=O)N(CC(=O)O)Cc1cccc(OCc2coc(-c3ccccc3)n2)c1", "EC50": 1230}
{"smiles": "COC(=O)N(CC(=O)O)Cc1cccc(OCc2csc(-c3cccc(Cl)c3)n2)c1", "EC50": 1450}
{"target": "T2, Peroxisome proliferator-activated receptor alpha (Homo sapiens) (UniProt Q07869)", "T2 sequence (whole entry)": "T1 sequence (Q07869 whole entry)", "assay": "Agonist activity against human Gal4-fussed PPARalpha by luciferase reporter gene assay relative to finofibrate", "format": "functional", "method_in_brief": "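Gal4-fused human PPARα transactivation in HEK293 cells with a luciferase reporter, read as luminescence after cell lysis and luciferin addition. EC50 is the ligand concentration (µM) giving half-maximal fold induction. Maximal efficacy is expressed as a percentage of fenofibrate at 100 µM (set as 100%). Intrinsic activity is the response at 1 µM as a percentage of the standard at 1 µM.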", "units": {"Emax": "%"}}
{"smiles": "COC(=O)N(CC(=O)O)Cc1cccc(OCc2coc(-c3ccc(C)cc3)n2)c1", "Emax": 85}
{"smiles": "Cc1cccc(OC(=O)N(CC(=O)O)[C@@H](C)c2cccc(OCc3coc(-c4ccc(Cl)cc4)n3)c2)c1", "Emax": 62}
{"smiles": "COc1cc(OC(=O)N(CC(=O)O)[C@@H](C)c2cccc(OCc3coc(-c4ccc(Cl)cc4)n3)c2)ccc1F", "Emax": 64}
{"smiles": "COC(=O)N(CC(=O)O)Cc1cccc(OCc2csc(-c3ccc(C)cc3)n2)c1", "Emax": 71}
{"smiles": "COC(=O)N(CC(=O)O)Cc1cccc(OCc2coc(-c3ccccc3)n2)c1", "Emax": 105}
{"smiles": "COC(=O)N(CC(=O)O)Cc1cccc(OCc2csc(-c3cccc(Cl)c3)n2)c1", "Emax": 117}
{"target": "T3, Peroxisome proliferator-activated receptor gamma (Homo sapiens, UniProt P37231)", "T3 sequence (P37231 whole entry)": "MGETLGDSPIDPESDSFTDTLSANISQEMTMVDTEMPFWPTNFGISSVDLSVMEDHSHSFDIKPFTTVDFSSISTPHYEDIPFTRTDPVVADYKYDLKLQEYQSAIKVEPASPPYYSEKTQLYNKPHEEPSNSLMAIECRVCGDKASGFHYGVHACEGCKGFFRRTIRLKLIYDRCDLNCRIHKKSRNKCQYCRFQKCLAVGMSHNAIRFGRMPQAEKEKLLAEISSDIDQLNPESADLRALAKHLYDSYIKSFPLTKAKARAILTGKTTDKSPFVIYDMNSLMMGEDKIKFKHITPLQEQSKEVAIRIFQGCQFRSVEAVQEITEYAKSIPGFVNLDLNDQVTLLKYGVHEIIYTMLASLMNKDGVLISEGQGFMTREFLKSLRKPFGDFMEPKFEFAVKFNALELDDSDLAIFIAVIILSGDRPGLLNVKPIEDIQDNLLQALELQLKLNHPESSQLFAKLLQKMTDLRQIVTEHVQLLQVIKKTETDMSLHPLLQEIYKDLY", "assay": "Agonist activity against human Gal4-fussed PPARgamma in HEK293 cells by luciferase reporter gene assay", "format": "functional, cell-based", "method_in_brief": "as §1", "units": {"EC50": "nM"}}
{"smiles": "COC(=O)N(CC(=O)O)Cc1cccc(OCc2coc(-c3ccc(C)cc3)n2)c1", "EC50": 15600}
{"smiles": "Cc1cccc(OC(=O)N(CC(=O)O)[C@@H](C)c2cccc(OCc3coc(-c4ccc(Cl)cc4)n3)c2)c1", "EC50": 571}
{"smiles": "COc1cc(OC(=O)N(CC(=O)O)[C@@H](C)c2cccc(OCc3coc(-c4ccc(Cl)cc4)n3)c2)ccc1F", "EC50": 1440}
{"smiles": "COC(=O)N(CC(=O)O)Cc1cccc(OCc2csc(-c3ccc(C)cc3)n2)c1", "EC50": 9290}
{"smiles": "COC(=O)N(CC(=O)O)Cc1cccc(OCc2coc(-c3ccccc3)n2)c1", "EC50": "> 25000"}
{"smiles": "COC(=O)N(CC(=O)O)Cc1cccc(OCc2csc(-c3cccc(Cl)c3)n2)c1", "EC50": 4020}
{"target": "T4, Peroxisome proliferator-activated receptor gamma (Homo sapiens) (UniProt P37231)", "T4 sequence (whole entry)": "T3 sequence (P37231 whole entry)", "assay": "Agonist activity against human Gal4-fussed PPARgamma by luciferase reporter gene assay relative to rosiglitazone", "units": {"Emax": "%"}}
{"smiles": "COC(=O)N(CC(=O)O)Cc1cccc(OCc2coc(-c3ccc(C)cc3)n2)c1", "Emax": 94}
{"smiles": "Cc1cccc(OC(=O)N(CC(=O)O)[C@@H](C)c2cccc(OCc3coc(-c4ccc(Cl)cc4)n3)c2)c1", "Emax": 83}
{"smiles": "COc1cc(OC(=O)N(CC(=O)O)[C@@H](C)c2cccc(OCc3coc(-c4ccc(Cl)cc4)n3)c2)ccc1F", "Emax": 74}
{"smiles": "COC(=O)N(CC(=O)O)Cc1cccc(OCc2csc(-c3ccc(C)cc3)n2)c1", "Emax": 84}
{"smiles": "COC(=O)N(CC(=O)O)Cc1cccc(OCc2csc(-c3cccc(Cl)c3)n2)c1", "Emax": 54}
